From ChEMBL document CHEMBL4152196, “Design, synthesis and biological evaluation of novel trimethylangelicin analogues targeting nuclear factor kB (NF-kB)” (Eur J Med Chem, 2018)
The source made the active and inactive calls. The rule behind the calls is not given here.

What was measured:
Salmonella typhimurium [1] = test: Genotoxicity in Salmonella typhimurium TA98 assessed as revertant colonies at 100 uL/plate in presence of Sprague-Dawley rat S9 metabolic activation after 72 hrs by Ames test (reference value: 1); assay type: toxicity, organism-based; conditions: salmonella enterica subsp. enterica serovar typhimurium
Salmonella typhimurium [2] = test: Genotoxicity in Salmonella typhimurium TA97A assessed as revertant colonies at 1 uL/plate in presence of Sprague-Dawley rat S9 metabolic activation after 72 hrs by Ames test (reference value: 1); assay type: toxicity, organism-based; conditions: salmonella enterica subsp. enterica serovar typhimurium
Salmonella typhimurium [3] = test: Genotoxicity in Salmonella typhimurium TA1535 assessed as revertant colonies at 1 uL/plate in presence of Sprague-Dawley rat S9 metabolic activation after 72 hrs by Ames test (reference value: 1); assay type: toxicity, organism-based; conditions: salmonella enterica subsp. enterica serovar typhimurium
Salmonella typhimurium [4] = test: Genotoxicity in Salmonella typhimurium TA100 assessed as revertant colonies at 5 uL/plate in presence of Sprague-Dawley rat S9 metabolic activation after 72 hrs by Ames test (reference value: 1); assay type: toxicity, organism-based; conditions: salmonella enterica subsp. enterica serovar typhimurium
Salmonella typhimurium [5] = test: Genotoxicity in Salmonella typhimurium TA100 assessed as revertant colonies at 100 uL/plate in absence of Sprague-Dawley rat S9 metabolic activation after 72 hrs by Ames test (reference value: 1); assay type: toxicity, organism-based; conditions: salmonella enterica subsp. enterica serovar typhimurium
Salmonella typhimurium [6] = test: Genotoxicity in Salmonella typhimurium TA98 assessed as revertant colonies at 5 uL/plate in presence of Sprague-Dawley rat S9 metabolic activation after 72 hrs by Ames test (reference value: 1); assay type: toxicity, organism-based; conditions: salmonella enterica subsp. enterica serovar typhimurium
Salmonella typhimurium [7] = test: Genotoxicity in Salmonella typhimurium TA97A assessed as revertant colonies at 10 uL/plate in presence of Sprague-Dawley rat S9 metabolic activation after 72 hrs by Ames test (reference value: 1); assay type: toxicity, organism-based; conditions: salmonella enterica subsp. enterica serovar typhimurium
Salmonella typhimurium [8] = test: Genotoxicity in Salmonella typhimurium TA100 assessed as revertant colonies at 50 uL/plate in absence of Sprague-Dawley rat S9 metabolic activation after 72 hrs by Ames test (reference value: 1); assay type: toxicity, organism-based; conditions: salmonella enterica subsp. enterica serovar typhimurium
Salmonella typhimurium [9] = test: Genotoxicity in Salmonella typhimurium TA100 assessed as revertant colonies at 1 uL/plate in absence of Sprague-Dawley rat S9 metabolic activation after 72 hrs by Ames test (reference value: 1); assay type: toxicity, organism-based; conditions: salmonella enterica subsp. enterica serovar typhimurium
Salmonella typhimurium [10] = test: Genotoxicity in Salmonella typhimurium TA98 assessed as revertant colonies at 50 uL/plate in absence of Sprague-Dawley rat S9 metabolic activation after 72 hrs by Ames test (reference value: 1); assay type: toxicity, organism-based; conditions: salmonella enterica subsp. enterica serovar typhimurium
Salmonella typhimurium [11] = test: Genotoxicity in Salmonella typhimurium TA100 assessed as revertant colonies at 10 uL/plate in absence of Sprague-Dawley rat S9 metabolic activation after 72 hrs by Ames test (reference value: 1); assay type: toxicity, organism-based; conditions: salmonella enterica subsp. enterica serovar typhimurium
Salmonella typhimurium [12] = test: Genotoxicity in Salmonella typhimurium TA97A assessed as revertant colonies at 100 uL/plate in presence of Sprague-Dawley rat S9 metabolic activation after 72 hrs by Ames test (reference value: 1); assay type: toxicity, organism-based; conditions: salmonella enterica subsp. enterica serovar typhimurium
Salmonella typhimurium [13] = test: Genotoxicity in Salmonella typhimurium TA98 assessed as revertant colonies at 1 uL/plate in absence of Sprague-Dawley rat S9 metabolic activation after 72 hrs by Ames test (reference value: 1); assay type: toxicity, organism-based; conditions: salmonella enterica subsp. enterica serovar typhimurium
Homo sapiens = organism: Homo sapiens; test: Inhibition of NF-kappaB (unknown origin) assessed as decrease in NF-kappaB/DNA interaction at 12.5 to 100 uM using 32P-labeled target NF-kappaB double-stranded oligonucleotide after 30 mins by EMSA
Method in brief: (§1)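 Purified NF-κB p50 (0.1 µl/20 µl, 50 gsu) was combined with 0.25 ng of ³²P-labeled double-stranded NF-κB consensus oligonucleotide. Bound 30 min at room temperature, then run on 6% polyacrylamide in 0.25× TBE at 200 V. IC₅₀ is 50% inhibition of the complex.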

Salmon testes DNA [14] = test: Binding affinity to salmon testes DNA assessed as furocoumarin-pyrimidine base formation in presence of 15 J/cm2 UVA light irradiation by TLC analysis; assay type: nucleic-acid assay; conditions: Salmonidae
Salmonella typhimurium [15] = test: Genotoxicity in Salmonella typhimurium TA1535 assessed as revertant colonies at 50 uL/plate in absence of Sprague-Dawley rat S9 metabolic activation after 72 hrs by Ames test (reference value: 1); assay type: toxicity, organism-based; conditions: salmonella enterica subsp. enterica serovar typhimurium
Salmonella typhimurium [16] = test: Genotoxicity in Salmonella typhimurium TA1535 assessed as revertant colonies at 10 uL/plate in absence of Sprague-Dawley rat S9 metabolic activation after 72 hrs by Ames test (reference value: 1); assay type: toxicity, organism-based; conditions: salmonella enterica subsp. enterica serovar typhimurium
Salmonella typhimurium [17] = test: Genotoxicity in Salmonella typhimurium TA98 assessed as revertant colonies at 1 uL/plate in presence of Sprague-Dawley rat S9 metabolic activation after 72 hrs by Ames test (reference value: 1); assay type: toxicity, organism-based; conditions: salmonella enterica subsp. enterica serovar typhimurium
Salmonella typhimurium [18] = test: Genotoxicity in Salmonella typhimurium TA1535 assessed as revertant colonies at 1 uL/plate in absence of Sprague-Dawley rat S9 metabolic activation after 72 hrs by Ames test (reference value: 1); assay type: toxicity, organism-based; conditions: salmonella enterica subsp. enterica serovar typhimurium
Salmonella typhimurium [19] = test: Genotoxicity in Salmonella typhimurium TA1535 assessed as revertant colonies at 100 uL/plate in presence of Sprague-Dawley rat S9 metabolic activation after 72 hrs by Ames test (reference value: 1); assay type: toxicity, organism-based; conditions: salmonella enterica subsp. enterica serovar typhimurium
Salmonella typhimurium [20] = test: Genotoxicity in Salmonella typhimurium TA98 assessed as revertant colonies at 100 uL/plate in absence of Sprague-Dawley rat S9 metabolic activation after 72 hrs by Ames test (reference value: 1); assay type: toxicity, organism-based; conditions: salmonella enterica subsp. enterica serovar typhimurium
Salmonella typhimurium [21] = test: Genotoxicity in Salmonella typhimurium TA97A assessed as revertant colonies at 5 uL/plate in presence of Sprague-Dawley rat S9 metabolic activation after 72 hrs by Ames test (reference value: 1); assay type: toxicity, organism-based; conditions: salmonella enterica subsp. enterica serovar typhimurium
Salmonella typhimurium [22] = test: Genotoxicity in Salmonella typhimurium TA97A assessed as revertant colonies at 50 uL/plate in presence of Sprague-Dawley rat S9 metabolic activation after 72 hrs by Ames test (reference value: 1); assay type: toxicity, organism-based; conditions: salmonella enterica subsp. enterica serovar typhimurium
[23] = Inhibition of NF-kappaB (unknown origin) assessed as decrease in NF-kappaB/DNA interaction using 32P-labeled target NF-kappaB double-stranded oligonucleotide after 30 mins by EMSA; set-up: species or system Homo sapiens; method in brief: as §1
Salmonella typhimurium [24] = test: Genotoxicity in Salmonella typhimurium TA1535 assessed as revertant colonies at 5 uL/plate in absence of Sprague-Dawley rat S9 metabolic activation after 72 hrs by Ames test (reference value: 1); assay type: toxicity, organism-based; conditions: salmonella enterica subsp. enterica serovar typhimurium
Salmonella typhimurium [25] = test: Genotoxicity in Salmonella typhimurium TA97A assessed as revertant colonies at 1 uL/plate in absence of Sprague-Dawley rat S9 metabolic activation after 72 hrs by Ames test (reference value: 1); assay type: toxicity, organism-based; conditions: salmonella enterica subsp. enterica serovar typhimurium
Salmon testes DNA [26] = test: Induction of damage in salmon testes DNA at 100 uM in presence of 2.5 to 7.5 J/cm2 UVA irradiation by ethidium bromide dye-based agarose gel electrophoresis analysis; assay type: nucleic-acid assay; conditions: salmonidae
Salmonella typhimurium [27] = test: Genotoxicity in Salmonella typhimurium TA1535 assessed as revertant colonies at 5 uL/plate in presence of Sprague-Dawley rat S9 metabolic activation after 72 hrs by Ames test (reference value: 1); assay type: toxicity, organism-based; conditions: salmonella enterica subsp. enterica serovar typhimurium
Salmonella typhimurium [28] = test: Genotoxicity in Salmonella typhimurium TA98 assessed as revertant colonies at 10 uL/plate in presence of Sprague-Dawley rat S9 metabolic activation after 72 hrs by Ames test (reference value: 1); assay type: toxicity, organism-based; conditions: salmonella enterica subsp. enterica serovar typhimurium
IB3-1 = test: Inhibition of TNF-alpha induced PDGF-B chain production in human IB3-1 cells at 1 uM preincubated for 5 hrs followed by TNF-alpha stimulation and measured after 24 hrs relative to control; assay type: functional
Method in brief: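 IB3-1 cells (CF patient, ΔF508/W1282X, adeno12/SV40-immortalized) grown in LHC-8 with 5% FBS, no gentamycin, 37°C/5% CO₂; 60% confluent monolayers seeded, compound added after 24 h, 5 h before 80 ng/ml TNF-α, then 24 h further incubation. Cytokines in supernatants measured by Bioplex 27-plex Luminex bead assay: beads, detection antibody, streptavidin–phycoerythrin, 30/30/10 min at room temperature.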

inhibition (Homo sapiens): Active
Activity (Salmon testes DNA [14]): inactive
IC50 [23]: 7.4 µM
Structure (SMILES): CCc1cc2c(C(C)C)cc(=O)oc2c2c(C)coc12
T/C (Salmonella typhimurium [1]): 0.6
T/C (Salmonella typhimurium [2]): 1
T/C (Salmonella typhimurium [3]): 1.1
T/C (Salmonella typhimurium [4]): 1.1
T/C (Salmonella typhimurium [5]): 0.9
T/C (Salmonella typhimurium [6]): 0.6
T/C (Salmonella typhimurium [7]): 1.2
T/C (Salmonella typhimurium [8]): 0.9
T/C (Salmonella typhimurium [9]): 0.8
T/C (Salmonella typhimurium [10]): 1.2
T/C (Salmonella typhimurium [11]): 0.8
T/C (Salmonella typhimurium [12]): 1
T/C (Salmonella typhimurium [13]): 1.1
T/C (Salmonella typhimurium [15]): 1
T/C (Salmonella typhimurium [16]): 0.9
T/C (Salmonella typhimurium [17]): 0.8
T/C (Salmonella typhimurium [18]): 1.1
T/C (Salmonella typhimurium [19]): 0.8
T/C (Salmonella typhimurium [20]): 1.2
T/C (Salmonella typhimurium [21]): 1.1
T/C (Salmonella typhimurium [22]): 1.2
T/C (Salmonella typhimurium [24]): 1.1
T/C (Salmonella typhimurium [25]): 1.1
Activity (Salmon testes DNA [26]): Not Active
T/C (Salmonella typhimurium [27]): 0.9
T/C (Salmonella typhimurium [28]): 0.7
inhibition at 1 µM (IB3-1): > 20%
